Results as given in ChEMBL document CHEMBL4052644, “Synthesis of novel benzylidene analogues of betulinic acid as potent cytotoxic agents” (Eur J Med Chem, 2017).

Legend:
PC-3 [1] = assay: Growth inhibition of human PC3 cells at 10 uM after 48 hrs by SRB assay relative to control; assay type: functional; details: PC-3, 48 h, read-out: GI
Summary of the method: (§1)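 Primary SRB screen of every compound at a single concentration of 10 µM. Growth inhibition is expressed relative to control.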

[2] = Selectivity index, ratio of IC50 for human FR2 cells to IC50 for human HCT116 cells; assay type: functional
Summary of the method: (§2)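 Selectivity index is the IC50 in normal breast epithelial fR2 cells divided by the IC50 in each cancer line. All IC50 values come from the SRB assay.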

PC-3 [3] = assay: Cytotoxicity against human PC3 cells assessed as reduction in cell viability after 48 hrs by SRB assay; assay type: functional, cell-based; details: PC-3, 48 h
Summary of the method: (§3)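 SRB assay. Compounds active at 10 µM in the primary screen were retested at 1, 2.5 and 5 µM, and IC50 was calculated from these concentrations. The normal breast epithelial line fR2 was tested alongside the cancer lines.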

MCF7 [4] = assay: Growth inhibition of human MCF7 cells at 10 uM after 48 hrs by SRB assay relative to control; assay type: functional; details: MCF7, 48 h, read-out: GI; summary of the method: as §1
A549 [5] = assay: Growth inhibition of human A549 cells at 10 uM after 48 hrs by SRB assay relative to control; assay type: functional; details: A549, 48 h, read-out: GI; summary of the method: as §1
[6] = Selectivity index, ratio of IC50 for human FR2 cells to IC50 for human A549 cells; assay type: functional; summary of the method: as §2
MCF7 [7] = assay: Cytotoxicity against human MCF7 cells assessed as reduction in cell viability after 48 hrs by SRB assay; assay type: functional, cell-based; details: MCF7, 48 h; summary of the method: as §3
MIA PaCa-2 [8] = assay: Growth inhibition of human MIAPaCa2 at 10 uM after 48 hrs by SRB assay relative to control; assay type: functional; details: MIA PaCa-2, 48 h, read-out: GI; summary of the method: as §1
[9] = Selectivity index, ratio of IC50 for human FR2 cells to IC50 for human MCF7 cells; assay type: functional; summary of the method: as §2
HCT-116 [10] = assay: Growth inhibition of human HCT116 cells at 10 uM after 48 hrs by SRB assay relative to control; assay type: functional; details: HCT-116, 48 h, read-out: GI; summary of the method: as §1
[11] = Selectivity index, ratio of IC50 for human FR2 cells to IC50 for human PC3 cells; assay type: functional; summary of the method: as §2
[12] = Cytotoxicity against human FR2 cells assessed as reduction in cell viability after 48 hrs by SRB assay; assay type: cell-based; details: FR2, 48 h; summary of the method: as §3
A549 [13] = assay: Cytotoxicity against human A549 cells assessed as reduction in cell viability after 48 hrs by SRB assay; assay type: functional, cell-based; details: A549, 48 h; summary of the method: as §3
HCT-116 [14] = assay: Cytotoxicity against human HCT116 cells assessed as reduction in cell viability after 48 hrs by SRB assay; assay type: functional, cell-based; details: HCT-116, 48 h; summary of the method: as §3
MIA PaCa-2 [15] = assay: Cytotoxicity against human MIAPaCa2 cells assessed as reduction in cell viability after 48 hrs by SRB assay; assay type: functional, cell-based; details: MIA PaCa-2, 48 h; summary of the method: as §3

Structure (SMILES)	inhibition of growth at 10 µM (PC-3 [1])	Ratio IC50 [2]	IC50 (PC-3 [3])	inhibition of growth at 10 µM (MCF7 [4])	inhibition of growth at 10 µM (A549 [5])	Ratio IC50 [6]	IC50 (MCF7 [7])	inhibition of growth at 10 µM (MIA PaCa-2 [8])	Ratio IC50 [9]	inhibition of growth at 10 µM (HCT-116 [10])	Ratio IC50 [11]	IC50 [12]	IC50 (A549 [13])	IC50 (HCT-116 [14])	IC50 (MIA PaCa-2 [15])
C=C(C)[C@@H]1CC[C@]2(C(=O)O)CC[C@]3(C)[C@H](CC[C@@H]4[C@@]5(C)C/C(=C\c6cccc(Br)c6)C(=O)C(C)(C)[C@@H]5CC[C@]43C)[C@@H]12	56%	3.44	8.7 µM	56%	71%	5.55	5.2 µM	35%	3.25	57%	1.94	16.9 µM	3.04 µM	4.9 µM	> 10 µM
C=C(C)[C@@H]1CC[C@]2(C(=O)O)CC[C@]3(C)[C@H](CC[C@@H]4[C@@]5(C)C/C(=C\c6cc(Br)ccc6OC)C(=O)C(C)(C)[C@@H]5CC[C@]43C)[C@@H]12	81%	2.802	7.1 µM	85%	88%	7.705	6.3 µM	28%	2.09	92%	1.854	13.1 µM	1.7 µM	4.7 µM	> 10 µM
C=C(C)[C@@H]1CC[C@]2(C(=O)O)CC[C@]3(C)[C@H](CC[C@@H]4[C@@]5(C)C/C(=C\c6ccc(Br)cc6)C(=O)C(C)(C)[C@@H]5CC[C@]43C)[C@@H]12	66%	2.39	8.3 µM	68%	72%	6.15	7.1 µM	27%	1.481	61%	1.267	10.5 µM	1.71 µM	4.4 µM	> 10 µM
C=C(C)[C@@H]1CC[C@]2(C(=O)O)CC[C@]3(C)[C@H](CC[C@@H]4[C@@]5(C)C/C(=C\c6ccc(Br)cc6)[C@H](O)C(C)(C)[C@@H]5CC[C@]43C)[C@@H]12	48%	6.2	8.2 µM	64%	80%	19.63	8.1 µM	48%	4.36	66%	4.3	35.3 µM	1.8 µM	5.7 µM	> 10 µM
C=C(C)[C@@H]1CC[C@]2(C(=O)O)CC[C@]3(C)[C@H](CC[C@@H]4[C@@]5(C)C/C(=C\c6cccc([N+](=O)[O-])c6)C(=O)C(C)(C)[C@@H]5CC[C@]43C)[C@@H]12	41%	1.602	> 10 µM	70%	75%	2.591	7.1 µM	31%	1.715	69%	3.009	12.2 µM	4.7 µM	7.6 µM	> 10 µM
C=C(C)[C@@H]1CC[C@]2(C(=O)O)CC[C@]3(C)[C@H](CC[C@@H]4[C@@]5(C)C/C(=C\c6cc(Br)ccc6OC)[C@H](O)C(C)(C)[C@@H]5CC[C@]43C)[C@@H]12	7%	1.93	> 10 µM	67%	65%	3.76	5.2 µM	16%	2.025	54%	–	10.5 µM	2.8 µM	5.44 µM	> 10 µM
C=C(C)[C@@H]1CC[C@]2(C(=O)O)CC[C@]3(C)[C@H](CC[C@@H]4[C@@]5(C)CC[C@H](O)C(C)(C)[C@@H]5CC[C@]43C)[C@@H]12 [BETULINIC ACID]	49%	–	> 10 µM	28%	40%	–	> 10 µM	26%	–	42%	–	30.1 µM	> 10 µM	> 10 µM	> 10 µM
